{"data": "Results of several laboratories", "organism": "Mycobacterium tuberculosis", "observed": "microbial growth", "note": "Compare with care: the assays were run in different laboratories."}
{"Structure (SMILES)": "COC(=O)c1cc(-c2ccc(NC(=O)Nc3ccc(Cl)c(Cl)c3)cc2)on1", "test system": "ATCC27294 H37RV", "conditions": "7 days", "MIC": "0.5 µg/mL"}
{"Structure (SMILES)": "Cc1ccc(C)n1-c1ccc(-c2nnc(-c3ccc(O)cc3)[nH]2)cc1", "test": "broth dilution", "test system": "H37RV", "conditions": "21 days", "MIC": "16 µg/mL"}
{"Structure (SMILES)": "NNC(=O)c1ccncc1", "test": "resazurin", "test system": "H37RV", "MIC": "0.8 µM"}
{"Structure (SMILES)": "CC1CCC2(CC1)SC(C)C(=O)N2NC(=O)c1[nH]c2ccc(Cl)cc2c1-c1ccccc1 (stereo not drawn)", "test system": "ATCC27294 H37RV", "MIC": "1000 µM"}
{"Structure (SMILES)": "CO/N=C(\\C(=O)N[C@@H]1C(=O)N2C(C(=O)O)=C(COC(C)=O)CS[C@H]12)c1csc(N)n1", "test": "resazurin", "test system": "H37RA", "conditions": "14 days", "MIC": "16 µg/mL"}
{"Structure (SMILES)": "COc1nc2ccc(Br)cc2cc1[C@@H](c1ccccc1)[C@@](O)(CCN(C)C)c1cccc2ccccc12", "test": "resazurin", "test system": "H37RV", "conditions": "7 days", "MIC": "0.17 µM"}
{"Structure (SMILES)": "COC(=O)c1cc(-c2cccc(NC(=S)Nc3ccc(F)c(Cl)c3)c2)on1", "test system": "ATCC27294 H37RV", "conditions": "7 days", "MIC": "4 µg/mL"}
{"Structure (SMILES)": "OCN(CO)c1nc(N(CO)CO)nc(N(CO)CO)n1", "test system": "H37RV", "conditions": "7 days", "MIC": "8 to 16 µg/mL"}
{"Structure (SMILES)": "CO[C@H]1/C=C/O[C@@]2(C)Oc3c(C)c(O)c4c(O)c(c(/C=N/N5CCN(C)CC5)c(O)c4c3C2=O)NC(=O)/C(C)=C\\C=C\\[C@H](C)[C@H](O)[C@@H](C)[C@@H](O)[C@@H](C)[C@H](OC(C)=O)[C@@H]1C", "test system": "H37RA", "MIC": "0.008 µg/mL"}
{"Structure (SMILES)": "CCCC1CCC2(CC1)SCC(=O)N2NC(=O)c1[nH]c2ccc(Cl)cc2c1-c1ccccc1 (stereo not drawn)", "test system": "ATCC27294 H37RV", "MIC": "31 µM"}
{"Structure (SMILES)": "O=C(CNS(=O)(=O)c1ccc([N+](=O)[O-])cc1)N1CCN(C(c2ccc(F)cc2)c2ccc(F)cc2)CC1", "test system": "ATCC27294 H37RV", "MIC": "25 µg/mL"}
{"Structure (SMILES)": "O=C1COCCN1c1ccc(CO[C@@H]2COc3nc([N+](=O)[O-])cn3C2)cc1F", "test system": "H37RV", "MIC": "0.4 to 0.8 µg/mL"}
{"Structure (SMILES)": "NNC(=O)c1ccncc1", "MIC": "0.03 µg/mL"}
{"Structure (SMILES)": "COC(=O)c1cc(-c2cccc(NC(=O)Nc3cccc(C(F)(F)F)c3)c2)on1", "test system": "ATCC27294 H37RV", "conditions": "7 days", "MIC": "2 µg/mL"}
{"Structure (SMILES)": "O=C1C(=NNc2nc(-c3ccccc3)cs2)C(N=Cc2ccc([N+](=O)[O-])cc2)=NN1c1ccccc1", "test": "resazurin", "test system": "H37RV", "conditions": "5 days", "MIC": "50.5 µM"}
{"Structure (SMILES)": "C[C@@H]1CN2c3c(cc4c(N5CC[C@@H](O)C5)noc4c3F)CC3(C(=O)NC(=O)NC3=O)[C@H]2[C@H](C)N1C#N", "test system": "H37RV", "MIC": "7.8 µM"}
{"Structure (SMILES)": "COC(=O)c1cc(-c2cccc(NC(=S)Nc3ccc(C)cc3)c2)on1", "test system": "ATCC27294 H37RV", "conditions": "7 days", "MIC": "2 µg/mL"}
{"Structure (SMILES)": "O=C1C(=NNc2nc(-c3ccccc3)cs2)C(N=Cc2ccccc2O)=NN1c1ccccc1", "test": "resazurin", "test system": "H37RV", "MIC": "25 µg/mL"}
{"Structure (SMILES)": "NNC(=O)c1ccncc1", "test system": "H37RV", "conditions": "5 days", "MIC": "0.3 µM"}
{"Structure (SMILES)": "C[C@H]1c2cccc(O)c2C(=O)C2=C(O)[C@]3(O)C(=O)C(C(N)=O)=C(O)[C@@H](N(C)C)[C@@H]3[C@@H](O)[C@@H]21", "test": "resazurin", "test system": "H37RA", "conditions": "14 days", "MIC": "1 µg/mL"}
{"Structure (SMILES)": "Cc1c(Cc2ccc(C(C)(C)C)cc2)c(=O)n2c([nH]c3ccccc32)c1C#N", "test": "broth dilution", "test system": "H37RV", "MIC": "1 µg/mL"}
{"Structure (SMILES)": "CCC1CCC2(CC1)SC(C)C(=O)N2NC(=O)c1[nH]c2ccc(Cl)cc2c1-c1ccccc1 (stereo not drawn)", "test system": "ATCC27294 H37RV", "MIC": "1000 µM"}
{"Structure (SMILES)": "Cc1c(Cc2ccc(F)cc2)c(=O)n2c([nH]c3ccccc32)c1C#N", "test": "broth dilution", "test system": "H37RV", "MIC": "2 µg/mL"}
{"Structure (SMILES)": "COc1cccc(C=NC2=NN(c3ccccc3)C(=O)C2=NNc2nc(-c3ccccc3)cs2)c1", "test": "resazurin", "test system": "H37RV", "MIC": "12.5 µg/mL"}
{"Structure (SMILES)": "C[C@@H]1CN(c2nc(=O)c3cc(C(F)(F)F)cc(C#N)c3s2)[C@@H](C)CN1CC1CCCCC1", "test": "resazurin", "test system": "H37RV", "MIC": "> 2 µM"}
{"Structure (SMILES)": "CO[C@H]1/C=C/O[C@@]2(C)Oc3c(C)c(O)c4c(O)c(c(/C=N/N5CCN(C)CC5)c(O)c4c3C2=O)NC(=O)/C(C)=C\\C=C\\[C@H](C)[C@H](O)[C@@H](C)[C@@H](O)[C@@H](C)[C@H](OC(C)=O)[C@@H]1C", "test system": "H37RV", "conditions": "5 days", "MIC": "0.012 µM"}
{"Structure (SMILES)": "NNC(=O)c1ccncc1", "test system": "ATCC27294 H37RV", "conditions": "7 days", "MIC": "0.03 µg/mL"}
{"Structure (SMILES)": "CO[C@H]1/C=C/O[C@@]2(C)Oc3c(C)c(O)c4c(O)c(c(/C=N/N5CCN(C)CC5)c(O)c4c3C2=O)NC(=O)/C(C)=C\\C=C\\[C@H](C)[C@H](O)[C@@H](C)[C@@H](O)[C@@H](C)[C@H](OC(C)=O)[C@@H]1C", "test": "resazurin", "test system": "H37RV", "conditions": "14 days", "MIC": "0.075 µM"}
{"Structure (SMILES)": "CCCCCCC/C=C\\[C@H](O)C#CC#C[C@@H](O)CC", "test": "resazurin", "test system": "ATCC27294 H37RV", "conditions": "7 days", "MIC": "50.2 µg/mL"}
{"Structure (SMILES)": "Cc1ccc(C)n1-c1ccc(C(=O)NNC=O)cc1", "test": "broth dilution", "test system": "H37RV", "conditions": "21 days", "MIC": "4 µg/mL"}
{"Structure (SMILES)": "CO[C@H]1/C=C/O[C@@]2(C)Oc3c(C)c(O)c4c(O)c(c(/C=N/N5CCN(C)CC5)c(O)c4c3C2=O)NC(=O)/C(C)=C\\C=C\\[C@H](C)[C@H](O)[C@@H](C)[C@@H](O)[C@@H](C)[C@H](OC(C)=O)[C@@H]1C", "test system": "ATCC27294 H37RV", "conditions": "7 days", "MIC": "0.03 µg/mL"}
{"Structure (SMILES)": "NNC(=O)c1ccncc1", "test system": "H37RV", "MIC": "> 13.7 µg/mL"}
{"Structure (SMILES)": "CC(C)CC=CC=CC(=O)NC(CC(N)=O)C(=O)NC1C(=O)NC(c2ccc(O)cc2)C(=O)NC(CCCN)C(=O)NC(C(C)O)C(=O)NC(c2ccc(O)cc2)C(=O)NC(c2ccc(O)cc2)C(=O)NC(C(C)O)C(=O)NC(Cc2ccccc2)C(=O)NC(CCCN)C(=O)NC(c2ccc(OC3OC(CO)C(O)C(O)C3OC3OC(CO)C(O)C(O)C3O)cc2)C(=O)NC(C(C)O)C(=O)NC(c2ccc(O)cc2)C(=O)NCC(=O)NC(CC(C)C)C(=O)NC(C)C(=O)NC(c2ccc(O)c(Cl)c2)C(=O)OC1C(N)=O (stereo not drawn)", "test system": "H37RV", "conditions": "14 days", "MIC": "6.25 to 12.5 µg/mL"}
{"Structure (SMILES)": "O=C1C(=NNc2nc(-c3ccccc3)cs2)C(N=Cc2ccc(Cl)cc2)=NN1c1ccccc1", "test": "resazurin", "test system": "H37RV", "conditions": "5 days", "MIC": "51.5 µM"}
{"Structure (SMILES)": "CCCCCCNC(=S)Nc1cccc(-c2cc(C(=O)OC)no2)c1", "test system": "ATCC27294 H37RV", "conditions": "7 days", "MIC": "2 µg/mL"}
{"Structure (SMILES)": "CO[C@H]1/C=C/O[C@@]2(C)Oc3c(C)c(O)c4c(O)c(c(/C=N/N5CCN(C)CC5)c(O)c4c3C2=O)NC(=O)/C(C)=C\\C=C\\[C@H](C)[C@H](O)[C@@H](C)[C@@H](O)[C@@H](C)[C@H](OC(C)=O)[C@@H]1C", "test": "resazurin", "test system": "H37RA", "conditions": "14 days", "MIC": "0.06 µg/mL"}
{"Structure (SMILES)": "NNC(=O)c1ccncc1", "test system": "W4", "MIC": "0.14 µM"}
{"Structure (SMILES)": "O=C(c1cc2c(F)cc(F)cc2[nH]1)N1CCN(C(=O)C23CC4CC(CC(C4)C2)C3)CC1", "test": "resazurin", "test system": "H37RV", "MIC": "> 75 µM"}
{"Structure (SMILES)": "O=C(C1CCCN(S(=O)(=O)c2ccc([N+](=O)[O-])cc2)C1)N1CCN(C(c2ccc(F)cc2)c2ccc(F)cc2)CC1 (stereo not drawn)", "test system": "ATCC27294 H37RV", "MIC": "> 25 µg/mL"}
{"Structure (SMILES)": "Cc1cn2c(C(=O)NCc3ccc(S(F)(F)(F)(F)F)cc3)c(C)nc2s1", "test system": "H37RV", "conditions": "5 days", "MIC": "0.4 µM"}
{"Structure (SMILES)": "Cc1ccc(C)n1-c1ccc(-c2nnc(-c3c(Cl)cccc3Cl)[nH]2)cc1", "test": "broth dilution", "test system": "H37RV", "conditions": "21 days", "MIC": "8 µg/mL"}
{"Structure (SMILES)": "COC(=O)c1cc(-c2cccc(NC(=O)Nc3ccc(F)cc3)c2)on1", "test system": "ATCC27294 H37RV", "conditions": "7 days", "MIC": "0.5 µg/mL"}
